According to publication PMC5680101 (The journal of physical chemistry. B, 2017):
“And” between values parts separate entries of the source, which are not always exact repeats. Equal entries are not always repeated. Where two headings read alike, the source gives them in different places.

How the values were obtained:
Type in all cases: binding, E. coli
OmpG = OmpG (Escherichia coli, UniProt P76045, D245C); experiment: biochemical; conditions: for p (Hill coefficient): four-parameter Hill fit; for rmax: maximum anisotropy at detergent concentrations above the CMC; for rmax / rmin: pH 7.4; for Rh max: maximum hydrodynamic radius of the proteomicelle; for Dr slow: rotational diffusion coefficient under solvation conditions; for q (slope factor or transition steepness): calculated at the midpoint of the dissociation phase; for ΔRh: decrease in hydrodynamic radius as a result of detergent desolvation; for rmin: minimum anisotropy, extrapolated for the lowest detergent concentration; for Dr fast: rotational diffusion coefficient under desolvation conditions; for ΔG: ΔG = RT ln Kd
Sequence of OmpG (P76045 22-301 D245C): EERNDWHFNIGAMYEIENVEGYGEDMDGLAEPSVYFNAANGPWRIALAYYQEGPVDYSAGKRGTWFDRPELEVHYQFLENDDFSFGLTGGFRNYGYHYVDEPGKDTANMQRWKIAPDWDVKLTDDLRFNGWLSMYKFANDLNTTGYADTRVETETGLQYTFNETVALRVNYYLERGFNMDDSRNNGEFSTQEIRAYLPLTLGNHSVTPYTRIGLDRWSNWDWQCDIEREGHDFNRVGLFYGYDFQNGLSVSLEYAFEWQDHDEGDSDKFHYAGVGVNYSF

FhuA ΔC/Δ5L = FhuA ΔC/Δ5L (Escherichia coli, UniProt P06971, DEL561-566/INS560[…], form not given); conditions: for q (slope factor or transition steepness): calculated at the midpoint of the dissociation phase; for ΔRh: decrease in hydrodynamic radius as a result of detergent desolvation; for p (Hill coefficient): four-parameter Hill fit; for p (Hill coefficient) / Kd: pH 7.4, 24°C; for Kd: read-out: Kd (apparent dissociation constant), midpoint of dose-dependent dissociation phase; for ΔG: ΔG = RT ln Kd
Sequence of FhuA ΔC/Δ5L (P06971 194-747, stated change not applied): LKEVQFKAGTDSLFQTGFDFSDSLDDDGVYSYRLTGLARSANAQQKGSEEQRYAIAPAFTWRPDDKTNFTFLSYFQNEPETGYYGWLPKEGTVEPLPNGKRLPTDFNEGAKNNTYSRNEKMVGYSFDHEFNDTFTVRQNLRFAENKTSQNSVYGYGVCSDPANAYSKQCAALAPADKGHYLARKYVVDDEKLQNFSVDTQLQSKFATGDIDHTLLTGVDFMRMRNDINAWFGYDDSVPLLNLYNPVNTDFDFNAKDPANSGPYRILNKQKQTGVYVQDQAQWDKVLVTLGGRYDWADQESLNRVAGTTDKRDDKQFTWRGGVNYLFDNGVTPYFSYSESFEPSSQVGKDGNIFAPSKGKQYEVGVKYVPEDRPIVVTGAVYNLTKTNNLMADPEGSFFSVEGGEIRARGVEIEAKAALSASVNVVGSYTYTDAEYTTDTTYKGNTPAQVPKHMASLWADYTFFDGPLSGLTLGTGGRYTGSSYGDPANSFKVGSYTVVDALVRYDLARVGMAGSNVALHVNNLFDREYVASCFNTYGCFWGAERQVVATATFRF

FhuA ΔC/Δ5L_25N = FhuA ΔC/Δ5L_25N (Escherichia coli, UniProt P06971); conditions: for rmax: maximum anisotropy at detergent concentrations above the CMC; for rmax / rmin / p (Hill coefficient) / Kd: 200 mM NaCl, 50 mM HEPES; for rmax / rmin: pH 7.4; for rmin: minimum anisotropy, extrapolated for the lowest detergent concentration; for Dr fast: rotational diffusion coefficient under desolvation conditions; for Dr slow: rotational diffusion coefficient under solvation conditions; for q (slope factor or transition steepness): calculated at the midpoint of the dissociation phase; for ΔRh: decrease in hydrodynamic radius as a result of detergent desolvation; for p (Hill coefficient): four-parameter Hill fit; for p (Hill coefficient) / Kd: pH 7.4, 24°C; for Rh max: maximum hydrodynamic radius of the proteomicelle; for Kd: read-out: Kd (apparent dissociation constant), midpoint of dose-dependent dissociation phase; for ΔG: ΔG = RT ln Kd
Sequence of FhuA ΔC/Δ5L_25N (P06971 194-747, stated change not applied): as above

FhuA ΔC/Δ7L_30N = FhuA ΔC/Δ7L_30N (Escherichia coli, UniProt P06971); conditions: for rmax: maximum anisotropy at detergent concentrations above the CMC; for rmax / rmin / p (Hill coefficient) / Kd: 200 mM NaCl, 50 mM HEPES; for rmax / rmin: pH 7.4; for rmin: minimum anisotropy, extrapolated for the lowest detergent concentration; for Dr fast: rotational diffusion coefficient under desolvation conditions; for Dr slow: rotational diffusion coefficient under solvation conditions; for q (slope factor or transition steepness): calculated at the midpoint of the dissociation phase; for ΔRh: decrease in hydrodynamic radius as a result of detergent desolvation; for p (Hill coefficient): four-parameter Hill fit; for p (Hill coefficient) / Kd: pH 7.4, 24°C; for Rh max: maximum hydrodynamic radius of the proteomicelle; for Kd: read-out: Kd (apparent dissociation constant), midpoint of dose-dependent dissociation phase; for ΔG: ΔG = RT ln Kd
Sequence of FhuA ΔC/Δ7L_30N (P06971 194-747, stated change not applied): as above

acidic β-barrel proteins = experiment: steady-state FP anisotropy, detergent desolvation, acidic β barrels; conditions: physiological pH
Outline: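 Acidic β-barrels: FhuA ΔC/Δ5L, with a GS-rich single-Cys loop replacing turn T7, labeled with Texas Red C2 maleimide in 6 M Gdm-HCl. OmpG D224C labeled in 8 M urea at 1:20 protein:dye. Detergent-refolded protein diluted into wells of varying detergent spanning the CMC, 28 nM final protein. 15 min equilibration, kinetic steady-state anisotropy read, 24 h endpoints covered at 4°C.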

basic β-barrel proteins = experiment: steady-state FP anisotropy, detergent desolvation, basic β barrels
Outline: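 Basic FhuA variants, C-terminal His6, labeled with 200 μM Texas Red C2 maleimide overnight at room temperature in 6 M Gdm-HCl. Denatured protein refolded by 50-fold dilution into 200 mM NaCl, 50 mM HEPES, pH 7.4, 4°C, detergent above CMC. Then diluted into wells of varying detergent, 28 nM final protein. 15 min equilibration, kinetic anisotropy read, 24 h endpoints at 4°C.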

[1] = 200 mM NaCl, 50 mM HEPES, pH 7.4, 24°C
[2] = read-out: Kd (apparent dissociation constant), midpoint of dose-dependent dissociation phase, 200 mM NaCl, 50 mM HEPES, pH 7.4, 24°C
[3] = maximum anisotropy at detergent concentrations above the CMC, 200 mM NaCl, 50 mM HEPES, pH 7.4
[4] = maximum hydrodynamic radius of the proteomicelle
[5] = minimum anisotropy, extrapolated for the lowest detergent concentration, 200 mM NaCl, 50 mM HEPES, pH 7.4
[6] = rotational diffusion coefficient under desolvation conditions
[7] = rotational diffusion coefficient under solvation conditions
[8] = anisotropy determined in 6 M Gdm-HCl

## C[C@H](CCC(=O)NCCC[N+](C)(C)CCCS(=O)(=O)[O-])[C@H]1CC[C@H]2[C@@H]3[C@H](O)C[C@@H]4C[C@H](O)CC[C@]4(C)[C@H]3C[C@H](O)[C@]12C [CHAPS]
OmpG; [1]
  p (Hill coefficient): ~1.6
OmpG; 200 mM NaCl, 50 mM HEPES
  rmax: 0.318 ± 0.002
OmpG
  Rh max: 2.5 nm
  Dr slow: 1.0 ± 0.1 10^7 s^−1
OmpG; [2]
  Kd: < 0.6 mM
FhuA ΔC/Δ5L
  q (slope factor or transition steepness): 0.015 mM⁻¹
  ΔRh: 0.77 ± 0.18 nm
  ΔG: -3.4 ± 0.5 kcal/mol
FhuA ΔC/Δ5L; 200 mM NaCl, 50 mM HEPES
  p (Hill coefficient): 1.7 ± 0.6
  Kd: 3.3 ± 1.8 mM
FhuA ΔC/Δ5L; [3]
  rmax: 0.292 ± 0.004
FhuA ΔC/Δ5L; [4]
  Rh max: 2.2 nm
FhuA ΔC/Δ5L; [5]
  rmin: 0.172 ± 0.048
FhuA ΔC/Δ5L; [6]
  Dr fast: 1.5 ± 0.1 10^7 s^−1
FhuA ΔC/Δ5L_25N
  rmax: ~0.17
  rmin: ~0.15
  Dr fast: ~6.6 10^7 s^−1
  Dr slow: ~5.2 10^7 s^−1
FhuA ΔC/Δ7L_30N
  rmax: ~0.17
  rmin: ~0.16
  Dr fast: ~6.0 10^7 s^−1
  Dr slow: ~5.2 10^7 s^−1

## OC[C@H]1O[C@H](O[C@H]2[C@H](O)[C@@H](O)[C@H](OCCCCC3CCCCC3)O[C@@H]2CO)[C@H](O)[C@@H](O)[C@@H]1O [CYMAL-4, 4-cyclohexyl-1-Butyl-β-D-maltoside]
OmpG
  q (slope factor or transition steepness): 0.25 mM⁻¹
  ΔRh: 1.2 ± 0.1 nm
  Rh max: 2.6 nm
  Dr fast: 5.8 ± 0.1 10^7 s^−1
  Dr slow: 0.90 ± 0.01 10^7 s^−1
  ΔG: -3.2 ± 0.1 kcal/mol
OmpG; [1]
  p (Hill coefficient): 6.7 ± 0.1
OmpG; 200 mM NaCl, 50 mM HEPES
  rmax: 0.326 ± 0.001
  rmin: 0.163 ± 0.001
OmpG; [2]
  Kd: 4.6 ± 0.1 mM
FhuA ΔC/Δ5L
  q (slope factor or transition steepness): 0.38 mM⁻¹
  ΔRh: 1.7 ± 0.1 nm
  ΔG: -3.1 ± 0.1 kcal/mol
FhuA ΔC/Δ5L; 200 mM NaCl, 50 mM HEPES
  p (Hill coefficient): 3.7 ± 0.1
  Kd: 5.3 ± 0.1 mM
FhuA ΔC/Δ5L; [3]
  rmax: 0.367 ± 0.001
FhuA ΔC/Δ5L; [4]
  Rh max: 3.6 nm
FhuA ΔC/Δ5L; [5]
  rmin: 0.242 ± 0.001
FhuA ΔC/Δ5L; [6]
  Dr fast: 2.6 ± 0.1 10^7 s^−1
FhuA ΔC/Δ5L; [7]
  Dr slow: 0.36 ± 0.01 10^7 s^−1
FhuA ΔC/Δ5L_25N
  q (slope factor or transition steepness): 0.28 mM⁻¹
  ΔRh: 1.4 ± 0.1 nm
  p (Hill coefficient): 5.2 ± 0.3
  rmax: 0.341 ± 0.001
  Rh max: 2.9 nm
  rmin: 0.166 ± 0.001
  Kd: 5.7 ± 0.1 mM
  Dr fast: 5.6 ± 0.1 10^7 s^−1
  Dr slow: 0.69 ± 0.01 10^7 s^−1
  ΔG: -3.1 ± 0.1 kcal/mol
FhuA ΔC/Δ7L_30N
  q (slope factor or transition steepness): 0.17 mM⁻¹
  ΔRh: 1.5 ± 0.2 nm
  p (Hill coefficient): 2.3 ± 0.9
  rmax: 0.345 ± 0.004
  Rh max: 2.9 nm
  rmin: 0.168 ± 0.025
  Kd: 4.5 ± 1.1 mM
  Dr fast: 5.5 ± 1.2 10^7 s^−1
  Dr slow: 0.63 ± 0.05 10^7 s^−1
  ΔG: -3.2 ± 0.1 kcal/mol

## CCCCCCCCCCO[C@@H]1O[C@H](CO)[C@@H](O[C@H]2O[C@H](CO)[C@@H](O)[C@H](O)[C@H]2O)[C@H](O)[C@H]1O [DM, n-decyl-β-D-maltoside]
OmpG
  Kd: 1.8 ± 0.4 mM
  q (slope factor or transition steepness): 0.064 mM⁻¹
  ΔRh: 0.95 ± 0.04 nm
  Rh max: 2.6 nm
  Dr fast: 3.5 ± 0.2 10^7 s^−1
  Dr slow: 0.89 ± 0.02 10^7 s^−1
  ΔG: -3.7 ± 0.1 kcal/mol
OmpG; [1]
  p (Hill coefficient): 4.1 ± 1.2
OmpG; 200 mM NaCl, 50 mM HEPES
  rmax: 0.327 ± 0.001
  rmin: 0.214 ± 0.005
FhuA ΔC/Δ5L
  q (slope factor or transition steepness): 0.072 mM⁻¹
  ΔRh: 1.6 ± 0.1 nm
  ΔG: -3.8 ± 0.1 kcal/mol
FhuA ΔC/Δ5L; 200 mM NaCl, 50 mM HEPES
  p (Hill coefficient): 3.5 ± 0.5
  Kd: 1.7 ± 0.1 mM
FhuA ΔC/Δ5L; [3]
  rmax: 0.360 ± 0.001
FhuA ΔC/Δ5L; [4]
  Rh max: 3.3 nm
FhuA ΔC/Δ5L; [5]
  rmin: 0.219 ± 0.005
FhuA ΔC/Δ5L; [6]
  Dr fast: 3.3 ± 0.2 10^7 s^−1
FhuA ΔC/Δ5L; [7]
  Dr slow: 0.44 ± 0.01 10^7 s^−1
FhuA ΔC/Δ5L_25N
  q (slope factor or transition steepness): 1.30 mM⁻¹
  ΔRh: 1.5 ± 0.1 nm
  p (Hill coefficient): 27 ± 3
  rmax: 0.343 ± 0.002
  Rh max: 3.0 nm
  rmin: 0.166 ± 0.003
  Kd: 0.9 ± 0.1 mM
  Dr fast: 5.6 ± 0.2 10^7 s^−1
  Dr slow: 0.66 ± 0.03 10^7 s^−1
  ΔG: -4.1 ± 0.1 kcal/mol
FhuA ΔC/Δ7L_30N
  q (slope factor or transition steepness): 1.07 mM⁻¹
  ΔRh: 1.0 ± 0.1 nm
  p (Hill coefficient): 27 ± 6
  rmax: 0.312 ± 0.001
  Rh max: 2.4 nm
  rmin: 0.168 ± 0.007
  Kd: 0.9 ± 0.1 mM
  Dr fast: 1.0 ± 0.1 10^7 s^−1
  Dr slow: 5.5 ± 0.4 10^7 s^−1
  ΔG: -4.1 ± 0.1 kcal/mol
Acidic β-barrel proteins
  Kd: ~1.8 mM
Basic β-barrel proteins; basic FhuA proteins, pH 7.4
  Hill cooperativity p: ~ 27
Basic β-barrel proteins; physiological pH
  Kd: ~0.9 mM

## Cl.N=C(N)N [Gdm-HCl, guanidinium hydrochloride]
FhuA ΔC/Δ5L; [8]
  rmax: ~0.16
  rmin: ~0.16
FhuA ΔC/Δ5L; fully unfolded, most rotationally diffusive protein in 6 M Gdm-HCl
  basal (minimum) anisotropy readout, r1: 0.16 and ~ 0.16
FhuA ΔC/Δ5L; in 6 M Gdm-HCl
  Dr fast: ~6.0 10^7 s^−1
  Dr slow: ~6.0 10^7 s^−1
  Rh max: 1.4 nm

## CCCCCCCCO[C@@H]1O[C@H](CO)[C@@H](O)[C@H](O)[C@H]1O [OG, n-octyl-β-D-glucoside]
OmpG
  q (slope factor or transition steepness): 0.017 mM⁻¹
  ΔRh: 1.0 ± 0.1 nm
  Rh max: 2.4 nm
  Dr fast: 6.4 ± 0.1 10^7 s^−1
  Dr slow: 1.2 ± 0.1 10^7 s^−1
  ΔG: -2.7 ± 0.1 kcal/mol
OmpG; [1]
  p (Hill coefficient): 4.9 ± 0.5
OmpG; 200 mM NaCl, 50 mM HEPES
  rmax: 0.306 ± 0.001
  rmin: 0.153 ± 0.002
OmpG; [2]
  Kd: 11 ± 1 mM
FhuA ΔC/Δ5L; acidic FhuA proteins refolded in detergent
  anisotropy signal: ~ 0.3
FhuA ΔC/Δ5L
  q (slope factor or transition steepness): 0.013 mM⁻¹
  ΔRh: 0.80 ± 0.02 nm
  ΔG: -2.5 ± 0.1 kcal/mol
FhuA ΔC/Δ5L; 200 mM NaCl, 50 mM HEPES
  p (Hill coefficient): 5.3 ± 0.9
  Kd: 13 ± 1 mM
FhuA ΔC/Δ5L; [3]
  rmax: 0.291 ± 0.002
FhuA ΔC/Δ5L; [4]
  Rh max: 2.2 nm
FhuA ΔC/Δ5L; [5]
  rmin: 0.162 ± 0.002
FhuA ΔC/Δ5L; [6]
  Dr fast: 5.8 ± 0.1 10^7 s^−1
FhuA ΔC/Δ5L; [7]
  Dr slow: 1.5 ± 0.1 10^7 s^−1
FhuA ΔC/Δ5L_25N
  rmax: ~0.17
  rmin: ~0.15
  Dr fast: ~6.6 10^7 s^−1
  Dr slow: ~5.2 10^7 s^−1
FhuA ΔC/Δ7L_30N
  rmax: ~0.17
  rmin: ~0.15
  Dr fast: ~6.6 10^7 s^−1
  Dr slow: ~5.2 10^7 s^−1

## CCCCCCCCCCCCOS(=O)(=O)[O-].[Na+] [SDS]
FhuA ΔC/Δ5L; in 40 mM SDS
  minimum anisotropy value, r0: ~ 0.16
